Data taken from ChEMBL document CHEMBL4715843, “NO-releasing STAT3 inhibitors suppress BRAF-mutant melanoma growth” (Eur J Med Chem, 2020).
Active and inactive are the calls of the source. The rule behind the calls is not given here.

Assays:
UO-31 = test: Anticancer activity against human UO-31 cells assessed as cell growth inhibition at 10 uM measured after 48 hrs by SRB assay relative to control; format: functional; details: read-out: GI
Summary of the method: (§1)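 NCI 60-cell-line screen. Cells in RPMI with 5% FBS were plated at 5,000–40,000 cells/well by doubling time and preincubated 24 h at 37 °C. Compound was added at a single 10 µM for 48 h, then cells were fixed with cold TCA (10% final) and stained with 0.4% SRB. Absorbance at 515 nm gave percent growth versus untreated control and time-zero cells.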

[1] = biological target: T1, Signal transducer and activator of transcription 3 (Homo sapiens, UniProt P40763); test: Inhibition of STAT3 phosphorylation at Y705 residues in human A-375 cells at 10 to 25 uM after 12 hrs by Western blotting analysis; format: cell-based; details: dose 10-25 µM
T1 sequence (P40763 whole entry): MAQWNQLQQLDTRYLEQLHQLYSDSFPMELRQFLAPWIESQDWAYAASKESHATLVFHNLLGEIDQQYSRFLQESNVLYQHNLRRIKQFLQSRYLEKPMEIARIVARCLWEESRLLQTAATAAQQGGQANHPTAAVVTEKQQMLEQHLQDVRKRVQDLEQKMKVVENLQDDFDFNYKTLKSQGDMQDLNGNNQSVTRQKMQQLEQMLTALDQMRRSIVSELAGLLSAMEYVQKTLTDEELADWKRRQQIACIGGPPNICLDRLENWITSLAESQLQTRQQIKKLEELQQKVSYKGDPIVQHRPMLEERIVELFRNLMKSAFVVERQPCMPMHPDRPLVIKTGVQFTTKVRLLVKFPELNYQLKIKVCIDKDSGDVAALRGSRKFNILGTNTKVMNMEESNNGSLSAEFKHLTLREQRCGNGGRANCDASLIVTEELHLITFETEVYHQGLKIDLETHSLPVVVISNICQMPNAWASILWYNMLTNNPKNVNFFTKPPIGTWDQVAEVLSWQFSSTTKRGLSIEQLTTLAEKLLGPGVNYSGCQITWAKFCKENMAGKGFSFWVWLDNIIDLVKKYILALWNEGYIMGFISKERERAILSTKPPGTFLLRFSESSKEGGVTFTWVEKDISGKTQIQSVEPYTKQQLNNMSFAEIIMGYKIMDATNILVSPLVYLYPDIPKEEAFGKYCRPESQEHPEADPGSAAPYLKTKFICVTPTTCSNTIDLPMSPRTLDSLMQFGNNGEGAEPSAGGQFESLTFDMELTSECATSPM
Summary of the method: (§2)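 Cells lysed in M-PER after 12 h drug exposure (overnight per text); 60 µg total protein run on 10% SDS-PAGE, transferred to PVDF, probed overnight at 4 °C with phospho-specific antibodies. Panel lines (U87-MG, MDA-MB-468, MIA PaCa-2, NCI-H157, A549) given 25 µM; A375 given 0, 5, 10, 25 µM. Actin and/or vinculin loading controls.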

[2] = biological target: T1, Signal transducer and activator of transcription 3; test: Inhibition of STAT3 phosphorylation at S727 residues in human A-375 cells at 10 to 25 uM after 12 hrs by Western blotting analysis; format: cell-based; details: dose 10-25 µM; summary of the method: as §2
CCRF-CEM = test: Anticancer activity against human CCRF-CEM cells assessed as cell growth inhibition at 10 uM measured after 48 hrs by SRB assay relative to control; format: functional; details: read-out: GI; summary of the method: as §1
MCF7 = test: Anticancer activity against human MCF7 cells assessed as cell growth inhibition at 10 uM measured after 48 hrs by SRB assay relative to control; format: functional; details: read-out: GI; summary of the method: as §1
T47D = test: Anticancer activity against human T47D cells assessed as cell growth inhibition at 10 uM measured after 48 hrs by SRB assay relative to control; format: functional; details: read-out: GI; summary of the method: as §1
[3] = biological target: T1, Signal transducer and activator of transcription 3; test: Inhibition of STAT3 phosphorylation at Y705 residues in human U-87 MG cells at 25 uM after 12 hrs by Western blotting analysis; format: cell-based; summary of the method: as §2
[4] = biological target: T1, Signal transducer and activator of transcription 3; test: Inhibition of STAT3 phosphorylation at Y705 residues in human NCI-H157 cells at 25 uM after 12 hrs by Western blotting analysis; format: cell-based; summary of the method: as §2
[5] = biological target: T1, Signal transducer and activator of transcription 3; test: Inhibition of STAT3 phosphorylation at Y705 residues in human A-375 cells at 5 to 10 uM after 12 hrs by Western blotting analysis; format: cell-based; details: dose 5-10 µM; summary of the method: as §2
[6] = biological target: T1, Signal transducer and activator of transcription 3; test: Inhibition of STAT3 phosphorylation at S727 residues in human U-87 MG cells at 25 uM after 12 hrs by Western blotting analysis; format: cell-based; summary of the method: as §2
[7] = biological target: T1, Signal transducer and activator of transcription 3; test: Inhibition of STAT3 phosphorylation at S727 residues in human MDA-MB-468 cells at 25 uM after 12 hrs by Western blotting analysis; format: cell-based; summary of the method: as §2
[8] = biological target: Tyrosine-protein kinase JAK2 (Homo sapiens) (UniProt O60674); test: Inhibition of JAK2 phosphorylation in human MIA PaCa-2 cells at 25 uM after 12 hrs by Western blotting analysis; format: cell-based; summary of the method: as §2
Chain of Tyrosine-protein kinase JAK2 (Homo sapiens) (O60674 whole entry): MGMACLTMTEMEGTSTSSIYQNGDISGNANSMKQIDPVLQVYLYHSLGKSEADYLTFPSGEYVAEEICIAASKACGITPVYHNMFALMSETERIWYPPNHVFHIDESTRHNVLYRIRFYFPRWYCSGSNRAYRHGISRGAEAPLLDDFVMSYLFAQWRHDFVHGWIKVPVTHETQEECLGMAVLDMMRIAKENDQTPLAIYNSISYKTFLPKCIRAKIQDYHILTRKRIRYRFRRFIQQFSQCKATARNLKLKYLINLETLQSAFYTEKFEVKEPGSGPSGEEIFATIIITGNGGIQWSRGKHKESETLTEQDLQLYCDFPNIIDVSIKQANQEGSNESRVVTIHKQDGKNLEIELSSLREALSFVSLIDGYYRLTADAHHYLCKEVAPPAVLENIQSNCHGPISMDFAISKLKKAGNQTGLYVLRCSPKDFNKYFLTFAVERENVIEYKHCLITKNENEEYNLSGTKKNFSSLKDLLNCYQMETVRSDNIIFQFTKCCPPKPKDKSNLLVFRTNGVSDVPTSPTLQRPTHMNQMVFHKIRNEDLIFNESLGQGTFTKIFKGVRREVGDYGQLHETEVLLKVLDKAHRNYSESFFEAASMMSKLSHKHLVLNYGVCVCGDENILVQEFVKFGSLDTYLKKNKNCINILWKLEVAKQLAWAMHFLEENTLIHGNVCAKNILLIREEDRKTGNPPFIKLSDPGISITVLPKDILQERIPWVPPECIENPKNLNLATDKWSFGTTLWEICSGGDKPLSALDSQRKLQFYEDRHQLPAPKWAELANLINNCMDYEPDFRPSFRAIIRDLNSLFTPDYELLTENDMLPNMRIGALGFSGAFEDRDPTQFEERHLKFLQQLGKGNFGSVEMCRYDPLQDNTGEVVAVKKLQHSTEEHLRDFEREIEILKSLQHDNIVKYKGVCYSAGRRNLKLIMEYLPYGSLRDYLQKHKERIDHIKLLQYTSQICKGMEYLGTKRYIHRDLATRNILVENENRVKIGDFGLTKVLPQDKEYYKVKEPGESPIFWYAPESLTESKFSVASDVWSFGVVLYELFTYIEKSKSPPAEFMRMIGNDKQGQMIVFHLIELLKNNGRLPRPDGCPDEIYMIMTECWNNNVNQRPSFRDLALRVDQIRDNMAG

[9] = biological target: Tyrosine-protein kinase JAK2 (Homo sapiens) (UniProt O60674); test: Inhibition of JAK2 phosphorylation in human NCI-H157 cells at 25 uM after 12 hrs by Western blotting analysis; format: cell-based; summary of the method: as §2
[10] = biological target: Tyrosine-protein kinase JAK2 (Homo sapiens) (UniProt O60674); test: Inhibition of JAK2 phosphorylation in human A549 cells at 25 uM after 12 hrs by Western blotting analysis; format: cell-based; summary of the method: as §2
[11] = biological target: Proto-oncogene tyrosine-protein kinase Src (Homo sapiens) (UniProt P12931); test: Inhibition of SRC phosphorylation in human U-87 MG cells at 25 uM after 12 hrs by Western blotting analysis; format: cell-based; summary of the method: as §2
Chain of Proto-oncogene tyrosine-protein kinase Src (Homo sapiens) (P12931 2-536 limits assumed): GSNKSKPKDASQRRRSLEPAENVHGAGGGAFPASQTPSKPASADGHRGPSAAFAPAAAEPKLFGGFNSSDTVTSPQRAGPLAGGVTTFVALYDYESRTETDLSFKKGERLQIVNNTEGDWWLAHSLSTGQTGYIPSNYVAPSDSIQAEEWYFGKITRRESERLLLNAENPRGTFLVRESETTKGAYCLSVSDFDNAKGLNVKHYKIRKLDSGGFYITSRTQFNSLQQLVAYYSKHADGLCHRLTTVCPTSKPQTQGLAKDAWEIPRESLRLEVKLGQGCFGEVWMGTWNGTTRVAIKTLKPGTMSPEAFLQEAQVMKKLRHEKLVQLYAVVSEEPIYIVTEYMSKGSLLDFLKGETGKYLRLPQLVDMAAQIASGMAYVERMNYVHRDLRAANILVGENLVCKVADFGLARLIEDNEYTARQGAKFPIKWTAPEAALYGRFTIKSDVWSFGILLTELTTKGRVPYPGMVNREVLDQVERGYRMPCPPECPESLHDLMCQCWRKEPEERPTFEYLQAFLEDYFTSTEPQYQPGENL

[12] = biological target: Proto-oncogene tyrosine-protein kinase Src (Homo sapiens) (UniProt P12931); test: Inhibition of SRC phosphorylation in human NCI-H157 cells at 25 uM after 12 hrs by Western blotting analysis; format: cell-based; summary of the method: as §2
[13] = biological target: Proto-oncogene tyrosine-protein kinase Src (Homo sapiens) (UniProt P12931); test: Inhibition of SRC phosphorylation in human A549 cells at 25 uM after 12 hrs by Western blotting analysis; format: cell-based; summary of the method: as §2
U-87 MG = test: Antiproliferative activity against human U-87 MG cells measured after 48 hrs by MTS assay; format: functional, cell-based; details: U-87MG ATCC
Summary of the method: (§3)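 Cells were exposed to a dose range of inhibitor for 48 h, and viability was read by MTS assay in triplicate. GI50 was taken as the concentration giving 50% growth inhibition, averaged from three independent experiments. A375 was cultured in RPMI-1640 with Glutamax. A549 and NCI-H157 were kept in RPMI-1640, and MIA PaCa-2 and U87-MG in DMEM.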

NCI-H157 = test: Antiproliferative activity against human NCI-H157 cells measured after 48 hrs by MTS assay; format: functional, cell-based; summary of the method: as §3
A549 = test: Antiproliferative activity against human A549 cells measured after 48 hrs by MTS assay; format: functional, cell-based; summary of the method: as §3
MEL1617 = test: Antiproliferative activity against human MEL1617 cells measured after 48 hrs by MTS assay; format: functional, cell-based; summary of the method: as §3
451Lu [14] = test: Antiproliferative activity against human SB-590885-resistant 451Lu cells assessed as reduction in cell viability measured after 48 hrs by MTS assay; format: functional
Summary of the method: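 Melanoma lines were grown in RPMI-1640 with Glutamax at 37 °C and 5% CO2. The resistant 451 Lu-R and MEL 1617-R sublines were maintained with 1 µM PLX4720. Cells were incubated with vehicle or inhibitor over a dose range, and viability was read by MTS assay in triplicate.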

451Lu [15] = test: Induction of apoptosis in human SB-590885-sensitive 451Lu cells assessed as increase in cleaved PARP expression measured after 12 hrs by Western blot analysis; format: functional
Summary of the method: (§4)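 Sensitive and resistant 451 Lu cells were exposed to a dose range for 12 h before lysis. PARP, cleaved PARP and caspase-7 were detected by western blot against a vinculin loading control; repeated twice.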

451Lu [16] = test: Induction of apoptosis in human SB-590885-sensitive 451Lu cells assessed as increase in cleaved caspase-7 expression measured after 12 hrs by Western blot analysis; format: functional; summary of the method: as §4
451Lu [17] = test: Induction of apoptosis in human SB-590885-resistant 451Lu cells assessed as increase in cleaved caspase-7 expression measured after 12 hrs by Western blot analysis; format: functional; summary of the method: as §4
451Lu [18] = test: Induction of apoptosis in human SB-590885-resistant 451Lu cells assessed as increase in caspase-3/7 activation incubated for 45 to 60 hrs by IncuCyte Caspase-3/7 reagent based assay; format: functional; details: time 45-60 hrs
Summary of the method: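 451 Lu-R cells (2000/well) were allowed to adhere for 24 h, then treated with a dose range in full medium containing IncuCyte Caspase-3/7 reagent. Wells were imaged over time with a ×10 objective. Apoptotic cell counts were normalized to percent confluence at the final time point; SEM, n = 3–4.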

C=CCn1c(SCC(=O)Nc2ccc(/C(C)=N\O)cc2)nnc1-c1cc(-c2ccc(Cl)cc2)nc2ccccc12
inhibition of growth at 10 µM (UO-31): 100%
inhibition [1]: Active
inhibition [2]: Active

C=CCn1c(SCC(=O)Nc2ccc(/C(C)=N\O)cc2)nnc1-c1cc(-c2ccccc2)nc2ccccc12
inhibition of growth at 10 µM (CCRF-CEM): 76%
inhibition of growth at 10 µM (MCF7): 76%
inhibition of growth at 10 µM (T47D): 76%
inhibition [3]: Active
inhibition [4]: Active
inhibition [5]: Active
inhibition [6]: Active
inhibition [7]: Active
inhibition [8]: inactive
inhibition [9]: inactive
inhibition [10]: inactive
inhibition [11]: inactive
inhibition [12]: inactive
inhibition [13]: inactive
Activity (U-87 MG): Active
Activity (NCI-H157): Active
Activity (A549): Active
Activity (MEL1617): Active
Activity (451Lu [14]): Dose-dependent effect
Activity (451Lu [15]): Dose-dependent effect
Activity (451Lu [16]): Dose-dependent effect
Activity (451Lu [17]): Dose-dependent effect
Activity (451Lu [18]): Dose-dependent effect
